Source: PubChem BioAssay (several laboratories)
Ba/F3 V617F tox = lowers viability of Ba/F3 cells expressing EpoR and JAK2V617F; ATP luminescence; inhibition, % at 5.6 µM; 220,000 tested, 1.1% active;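 active = inhibition above the campaign mean plus 3 SD over all tested compounds, cut at about 24% in these data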;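 note: cytokine-independent growth of Ba/F3 cells driven by EpoR plus mutant JAK2; 0% = DMSO-treated cells and 100% = JAK inhibitor I control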
IEC-6 cytotox = kills IEC-6 intestinal cells in KLF5 counter-screen. inhibition, % at 5 µM. IEC-6 cytotoxicity, luminescence viability. 290,000 tested, 0.78% active;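 note: 0% = plate median of test compound wells and 100% = cytotoxic reference compound wells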
MT stabilizer = stabilizes microtubules in HeLa cells. HeLa tubulin immunostaining HCS, 24 h; share of cells brighter than vehicle mean+2SD. % tubulin-high responders, % at 10 µM. 200,000 tested, 0.83% active. AID 2205;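 active = plate Z-score above 3 for both tubulin-high and condensed-nucleus cell shares, with cell loss under 80%, at 10 µM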;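 note: anti alpha tubulin signal scored within the nucleus-defined area of each cell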
b-catenin transl = modulators of beta-catenin nuclear translocation. HeLa beta-catenin nuclear translocation, immunofluorescence imaging. nuclear translocation activity, % at 5 µM. 190,000 tested, 0.3% active. AID 1665;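 active = nuclear translocation activity above 50% at 5 µM, with a well cell count of 50 or more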;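 note: per-cell ratio of nuclear to cytoplasmic median beta-catenin stain intensity; plate controls were DMSO negative control for no effect and GSK-3 inhibitor IX positive control for full effect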
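Read-out: Nuclear/cytoplasmic beta-catenin signal ratio, % activation | Assay system: Human HeLa cell line | Times: 24 h compound exposure at 37°C, 5% CO2 | Signal: Fluorescence imaging of beta-catenin antibody stain plus DAPI | Dosing: 5 µM primary, 0.02–20 µM confirmation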
KLF5 inh = kruppel-like factor 5 inhibition | inhibition, % at 5 µM | AID 1700 | DLD-1 KLF5 promoter-luciferase reporter, luminescence | 290,000 tested, 0.23% active;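 active = inhibition above a per-plate limit of that plate's mean compound inhibition plus 3 SD, cut at about 60% in these data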;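 note: 0% = DMSO wells and 100% = LY294002 at 200 µM; higher means less KLF5 promoter-driven luciferase light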
BaF3 parental = parental Ba/F3 viability inhibition as JAK2V617F counter-screen. inhibition, % at 5.6 µM. 220,000 tested, 1.1% active. CellTiter-Glo ATP luminescence;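 active = inhibition above a per-campaign cutoff, the mean inhibition of all tested compounds plus 3 SD, cut at about 27% in these data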;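 note: 0% = DMSO wells and 100% = JAK Inhibitor I control wells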
IEC-6 cytotox cf = confirmation of cytotoxic compounds in rat IEC-6 intestinal epithelial cells. IEC-6 rat intestinal epithelial viability, luminescence. 1,900 tested, 63% active. inhibition, % at 5 µM. shares compounds with IEC-6 cytotox;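 note: 0% = vehicle and 100% = reference cytotoxic drug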
Active calls of the source: *; · = no result given. Compounds with a hit are over-represented: about 2.1% of the library has one in this group of screens. Cut-off read from the data, not from the text of the source, unless noted: active = inhibition above about 22%; inactive = the rest.

SMILES | Ba/F3 V617F tox | IEC-6 cytotox | MT stabilizer | b-catenin transl | KLF5 inh | BaF3 parental | IEC-6 cytotox cf
Cc1[nH]c2ccccc2c1/C=C/c1nc2ccccc2c(=O)[nH]1 | 5 | 15 | · | 1 | -183 | 3 | ·
CC(=O)N(c1ccc(Cl)cc1)c1cn(C(C)=O)c2ccccc12 | 0 | -5 | 1 | -1 | -27 | 2 | ·
Cc1cccc(NNC(=O)C(=O)NNc2cccc(C)c2)c1 | -1 | 34* | · | 2 | 34 | -1 | -14
CNC(=O)CN(c1cccc(Br)c1)S(C)(=O)=O | 0 | -5 | 3 | · | -14 | 1 | ·
CCc1nnc(NC(=O)CSc2nc(C)cc(C)c2C#N)s1 | 1 | 1 | 3 | -3 | -131 | 8 | ·
CCc1cc2ccc(C)c(C)c2nc1SCC(=O)Nc1cc(C)on1 | · | 35* | · | · | 0 | · | 32*
Cc1nc2sc(-c3ccccc3)cc2c(=O)[nH]1 | 4 | 6 | 5 | · | 15 | 7 | ·
Cc1ccc(Nc2nc(N/N=C\c3ccc4c(c3)OCO4)nc(N3CCOCC3)n2)cc1 | 2 | 49* | 4 | -2 | -49 | 15 | 67*
COc1ccc(-n2c(O)c(/C=C3\C=Nc4ccccc43)c(=O)[nH]c2=O)cc1 | · | 4 | · | · | -39 | · | ·
COc1ccc(COc2cc(-c3cccc(OC)c3)nc3ccc(NC(=O)c4ccc(N(C)C)cc4)cc23)cc1 | 76* | 49* | 20* | · | 23 | 75* | 15
COc1cc(C(=O)NCC(=O)N2CCN(S(=O)(=O)c3cc(C)ccc3C)CC2)cc(OC)c1OC | · | 30* | · | · | 14 | · | 17
CCc1ccc(NS(=O)(=O)c2ccc(C)c(C(=O)N3CCOCC3)c2)cc1 | · | 0 | · | · | -18 | · | ·
COc1cc(CC(=O)OCC(=O)c2ccc3c(c2)OCCO3)cc(OC)c1OC | 72* | 88* | 17* | 158* | 42 | 79* | 56*
COc1ccc(NC(=O)CC23CC4CC(CC(Br)(C4)C2)C3)c(OC)c1 | · | 3 | · | · | -14 | · | ·
Cc1ccccc1C1CC(=O)NC2=C1C(=O)CCC2 (centres undefined) | 5 | 4 | 2 | · | -28 | 6 | ·
CC(NC(=O)c1ccc([N+](=O)[O-])o1)C12CC3CC(CC(C3)C1)C2 (centres undefined) | · | 60* | · | · | -7 | · | 5
CC(C)c1nc2sc3c(=O)n(N)cnc3c2c2c1COC(C)(C)C2 | -2 | 2 | 3 | 0 | -28 | 6 | ·
N#Cc1ccc(-c2cn(-c3ccccc3)c3[n+]2CCCS3)cc1 | -3 | -6 | 3 | 0 | -22 | 2 | ·
COC(=O)c1ccc(N2CCN(S(=O)(=O)c3ccc4ccccc4c3)CC2)c([N+](=O)[O-])c1 | -2 | 2 | 1 | 1 | -9 | 2 | ·
Cc1ccnn1CCC(=O)N1CCCC(N2CCN(c3cccc(Cl)c3)CC2)C1 (centres undefined) | · | 1 | · | · | -24 | · | ·
Cc1ccc(-c2cnn(-c3ccccc3)c2N)cc1 | · | 10 | · | · | -17 | · | ·
Cc1cc(C)cc(NC(=O)c2cccnc2)c1 | · | -2 | · | · | -30 | · | ·
O=C(/C=C/c1ccccc1)Nc1ccc(Br)cn1 | 9 | 26* | 34 | 2 | -66 | 5 | 56*
CCOc1cc(C(=O)NN=C2CCCC2)cc(OCC)c1OCC | · | 80* | · | · | 17 | · | -1
Nc1ccc(N=Nc2ccccc2)c2cccnc12 | · | 33* | · | · | -30 | · | 34*
SMILES | Ba/F3 V617F tox | IEC-6 cytotox | MT stabilizer | b-catenin transl | KLF5 inh | BaF3 parental | IEC-6 cytotox cf
CCOC(=O)c1[nH]c2c(c1C)C(=O)CC(c1ccc(F)cc1)C2 (centres undefined) | 56* | 42* | 9 | 76* | 11 | 56* | 60*
Cc1cc(NC(=O)CSc2nc3c(C)ccc(C)c3cc2C#N)no1 | · | 10 | · | · | 39 | · | ·
N#CC1=C(N)Oc2cc(N)ccc2C1c1cccc(Br)c1 (centres undefined) | · | 81* | · | · | 61 | · | 54*
Cc1cccc(NC(=O)CSc2nc3ccccc3nc2N2CCCCC2)c1 | · | 43* | · | · | 36 | · | 29*
N#C/C(=N/Nc1ccc(OC(F)(F)F)cc1)C(N)=S | 50* | 28* | · | -3 | -61 | 68* | 35*
C/C(=N\NC(=O)c1n[nH]c2c1CCC2)c1ccco1 | 83* | 79* | · | 1 | 61 | 86* | 10
CC(C)n1cc(/C=N/Nc2ccc(C(=O)O)cc2)c2ccccc21 | · | 35* | · | · | 45 | · | 55*
N#CC1CC(c2ccccc2)Nc2cc(Cl)ccc2N1 (centres undefined) | 2 | 40* | · | 0 | -64 | -1 | 21
COc1cccc(/C=N/Nc2nc(Nc3ccc([N+](=O)[O-])cc3)nc(N3CCCC3)n2)c1O | -1 | 1 | 7 | 3 | -6 | 3 | ·
CNc1nc2cc([N+](=O)[O-])c([N+](=O)[O-])cc2nc1NC | 75* | 40* | 6 | 0 | -32 | 69* | 34*
Cc1ccc(S(=O)(=O)N(C)C)cc1NC(=O)c1cccnc1Oc1ccccc1 | -3 | -3 | · | 6 | 1 | -1 | ·
C[C@@H]1C[C@H](O)c2cc(Cl)ccc2N1 | 0 | 1 | 3 | · | -31 | 4 | ·
COc1ccc(CNc2ncnc3cc(OC)c(OC)cc23)cc1OC | 5 | 7 | 1 | 5 | -16 | 10 | ·
O=S(=O)(Nc1ccc(F)cc1Cl)c1ccc(-c2cnc(C3CC3)o2)cc1 | · | 82* | · | · | 55 | · | 52*
COc1ccc2nc(NC(=O)c3ccc([N+](=O)[O-])o3)sc2c1 | · | 93* | · | · | -42 | · | 42*
COc1cc2ncnc(NCc3cccc(F)c3F)c2cc1OC | · | 35* | · | · | -9 | · | 28*
CCC1=Nc2cc(C(=O)NCc3cccnc3)ccc2Sc2ccc(C)cc21 | 72* | 67* | · | 64* | 29 | 44* | 56*
O=C(O)c1cc(N=Nc2c(O)ccc3ccccc23)cc(C(=O)O)c1 | -2 | 10 | 6 | 0 | -9 | 0 | ·
COc1ccc(OCCNC(=O)CCCO)cc1 | 0 | -1 | · | -3 | -13 | -1 | ·
